Published values pooled from the literature.
Compare with care: the assays were run in different laboratories.
Effect on: cell growth or viability

| SMILES | cell line | method | concentration | time | endpoint | result |
| --- | --- | --- | --- | --- | --- | --- |
| COc1cccc2c1C(=O)c1c(O)c3c(c(O)c1C2=O)C[C@@](O)(C(=O)CO)C[C@@H]3O[C@H]1C[C@H](N)[C@H](O)[C@H](C)O1 | SU-DHL10 | ATP luminescence | – | 72 h | IC50 | 0.32 µM |
| FC(F)(F)c1cc(OCc2cc(-c3ccc(Cl)cc3Cl)no2)c2ccccc2n1 | DND41 | MTS | – | 72 h | IC50 | > 100 µM |
| Cc1nc(Nc2ncc(C(=O)Nc3c(C)cccc3Cl)s2)cc(N2CC[C@H](O)C2)n1 | JeKo-1 | ATP luminescence | 10 µM | 72 h | inhibition | 37% |
| C[C@H](Oc1nccc(-c2noc([C@@]3(C)CCCc4sc(N)c(C#N)c43)n2)n1)[C@@H]1CCCN1C | NCI-H727 | – | – | 5 days | EC50 | 0.271 µM |
| Nc1cccc2c1C(=O)N(C1CCC(=O)NC1=O)C2=O (centres unmarked) | OCI-Ly10 | CCK-8 | – | 7 days | IC50 | 0.36 µM |
| O=c1cc(OCc2cc(-c3ccc(C(F)(F)F)cc3)no2)c2ccccc2o1 | DND41 | MTS | – | 72 h | IC50 | > 100 µM |
| C[C@H]1CN(C)CCN1c1nccc(-c2noc3c2CCC[C@@]32CCCc3sc(N)c(C#N)c32)n1 | NCI-H727 | – | – | 5 days | EC50 | 0.304 µM |
| CCOC(=O)c1c(-c2ccc(OC)cc2)oc2ccc(OCc3cn(Cc4ccccc4)nn3)c(CN3CCCCC3)c12 | J774.A1 | resazurin | – | 18 h | IC50 | 37.9 µM |
| O=c1cc(OCc2cc(-c3ccccn3)no2)c2ccccc2o1 | DND41 | MTS | – | 72 h | IC50 | > 100 µM |
| C[C@H]1CNCCN1c1nccc(-c2noc([C@@]3(C)CCCc4sc(N)c(C#N)c43)n2)n1 | NCI-H727 | – | – | 5 days | EC50 | > 1 µM |
| CCOc1ccc(C(=O)CC(SCc2ccc(Cl)cc2)C(=O)OC)cc1 (centres unmarked) | WM 266-4 | MTT | – | 48 h | EC50 | 21 µM |
| C[C@H]1CNCCCN1c1nccc(-c2noc([C@@]3(C)CCCc4sc(N)c(C#N)c43)n2)n1 | NCI-H727 | – | – | 5 days | EC50 | > 1 µM |
| c1ccc(-c2cc(CNc3cccc4cccnc34)on2)cc1 | DND41 | MTS | – | 72 h | IC50 | > 100 µM |
| COc1ccc(-c2oc3ccc(O)c(CN4CCCCC4)c3c2C(=O)NCc2cn(Cc3ccccc3)nn2)cc1 | J774.A1 | resazurin | – | 18 h | IC50 | 8 µM |
